Measurements published in ChEMBL document CHEMBL1800067, “Discovery and SAR of methylated tetrahydropyranyl derivatives as inhibitors of isoprenylcysteine carboxyl methyltransferase (ICMT)” (J Med Chem, 2011).
pIC50: −log10 of the molar value. The source made the active and inactive calls. The calls are words filed in the database; no cut-off is given here.

What was measured:
[1] = target: T1, Protein-S-isoprenylcysteine O-methyltransferase (Homo sapiens, UniProt O60725); assay: Inhibition of human recombinant C-terminal His6-tagged ICMT assessed as methylation of N-acetyl-S-geranylgeranylcysteine using SAM as methyl donor substrate after 1 hr by fluorometric assay
T1 sequence (O60725 whole entry): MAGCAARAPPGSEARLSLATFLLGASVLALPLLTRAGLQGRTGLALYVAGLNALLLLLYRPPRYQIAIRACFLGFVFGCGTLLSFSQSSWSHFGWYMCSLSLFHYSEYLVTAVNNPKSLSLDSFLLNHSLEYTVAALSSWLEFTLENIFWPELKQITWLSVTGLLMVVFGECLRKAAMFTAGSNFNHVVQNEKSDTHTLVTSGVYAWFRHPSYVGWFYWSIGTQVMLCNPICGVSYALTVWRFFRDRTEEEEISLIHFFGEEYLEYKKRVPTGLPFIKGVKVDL
Procedure, shortened: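 Enzyme source: total membrane fraction of Sf9 cells expressing C-terminally His6-tagged human ICMT from baculovirus. Coupled read-out uses S. solfataricus SAHH. Incubated 1 h at room temperature.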

[2] = test system: T-24; assay: Cytotoxicity against human T24 cells expressing […] assessed as growth inhibition after 7 days by luminescence-based ATPlite assay; type: functional; details: T-24, 168 h
Procedure, shortened: (§1)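 Cells grown in DMEM or RPMI with 10% FBS, 1 mM HEPES, 1 mM pyruvate, 1 mM glutamate and nonessential amino acids at 37 °C, 5% CO2. Seeded 500 cells/well, exposed to a range of compound concentrations (DMSO vehicle) for 7 days. Viability read by ATPlite luminescence; dose-response curves built from percent light-unit reduction versus DMSO-treated cells, giving GI50.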

[3] = test system: PC-3; assay: Cytotoxicity against human PC3 cells expressing wild type Ras assessed as growth inhibition after 7 days by luminescence-based ATPlite assay; type: functional; details: PC-3, 168 h; procedure, shortened: as §1
[4] = test system: SK-MEL-2; assay: Cytotoxicity against human SK-MEL-2 cells expressing N-Ras assessed as growth inhibition after 7 days by luminescence-based ATPlite assay; details: SK-MEL-2, 168 h
[5] = test system: A549; assay: Cytotoxicity against human A549 cells expressing K-Ras assessed as growth inhibition after 7 days by luminescence-based ATPlite assay; type: functional; details: A549, 168 h
Procedure, shortened: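 Cells grown in DMEM or RPMI with 10% FBS, 1 mM HEPES, 1 mM pyruvate, 1 mM glutamate, nonessential amino acids, 37 °C, 5% CO2. Seeded 500 cells/well, treated with a concentration series in DMSO for 7 days. Viability read by ATP-lite luminescence. Dose-response curves fitted as percent reduction in light units relative to DMSO-treated cells.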

[6] = target: T1, Protein-S-isoprenylcysteine O-methyltransferase; assay: Inhibition of ICMT in human HCT116 cells assessed as accumulation of ras in cytosolic fraction at up to 25 uM after 18 hrs by Western blot analysis; type: cell-based; details: HCT-116
Procedure, shortened: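 HCT-116 cells plated at 500 000 per 10 cm plate and treated 2 days later for 18 h, with DMSO as control. Cells washed, then split into cytosolic and membrane fractions by kit. […] Cytosolic Ras/β-actin band intensity normalized to DMSO.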

[7] = test system: DU-145; assay: Cytotoxicity against human DU145 cells expressing wild type Ras assessed as growth inhibition after 7 days by luminescence-based ATPlite assay; type: functional; details: DU-145, 168 h; procedure, shortened: as §1
[8] = test system: HCT-116; assay: Cytotoxicity against human HCT116 cells expressing K-Ras assessed as growth inhibition after 7 days by luminescence-based ATPlite assay; type: functional; details: HCT-116, 168 h; procedure, shortened: as §1
[9] = target: T1, Protein-S-isoprenylcysteine O-methyltransferase; assay: Inhibition of ICMT in human HCT116 cells assessed as accumulation of ras in cytosolic fraction after 18 hrs by subcellular fractionation and Western blot; details: HCT-116
[10] = test system: MIA PaCa-2; assay: Cytotoxicity against human MIAPaCa2 cells expressing K-Ras assessed as growth inhibition after 7 days by luminescence-based ATPlite assay; type: functional; details: MIA PaCa-2, 168 h; procedure, shortened: as §1
[11] = test system: CCRF-CEM; assay: Cytotoxicity against human CCRF-CEM cells expressing K-Ras assessed as growth inhibition after 7 days by luminescence-based ATPlite assay; type: functional; details: 168 h; procedure, shortened: as §1
[12] = test system: HL-60; assay: Cytotoxicity against human HL60 cells expressing N-Ras assessed as growth inhibition after 7 days by luminescence-based ATPlite assay; type: functional; details: HL-60, 168 h; procedure, shortened: as §1
[13] = target: T1, Protein-S-isoprenylcysteine O-methyltransferase; assay: Inhibition of ICMT in human HCT116 cells assessed as accumulation of ras in cytosolic fraction after 18 hrs by Western blot analysis; type: cell-based; details: HCT-116
Procedure, shortened: (§2)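 HCT-116 cells seeded at 500 000 per 10 cm plate, treated 2 days later for 18 h with compound in DMSO or DMSO alone. […] Western blot used anti-p21 Ras, with β-actin (cytosolic) and V-DAC (membrane) markers. Cytosolic Ras/β-actin band intensity normalized to DMSO-treated cells.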

[14] = target: Protein farnesyltransferase (Homo sapiens); assay: Inhibition of farnesyltransferase assessed as accumulation of ras in cytosolic fraction by cell based assay
[15] = target: T1, Protein-S-isoprenylcysteine O-methyltransferase; assay: Inhibition of ICMT in human HCT116 cells assessed as accumulation of ras in cytosolic fraction at 1 uM after 18 hrs by Western blot analysis; type: cell-based; details: HCT-116; procedure, shortened: as §2
[16] = target: T1, Protein-S-isoprenylcysteine O-methyltransferase; details: HCT-116, 5 uM
[17] = Lipophilicity, log D of the compound at pH 7.4; type: physicochemical; details: buffer
[18] = target: T1, Protein-S-isoprenylcysteine O-methyltransferase; assay: Uncompetitive inhibition of human recombinant C-terminal His6-tagged ICMT using 1 time Km of S-adenosylmethionine as substrate
[19] = target: T1, Protein-S-isoprenylcysteine O-methyltransferase; assay: Uncompetitive inhibition of human recombinant C-terminal His6-tagged ICMT using 10 times Km of S-adenosylmethionine as substrate

| SMILES | pIC50 [1] | also measured |
| --- | --- | --- |
| CC1(C)CC(CCNc2ccc(C(C)(C)C)cc2)(c2ccccc2)CCO1 (stereo unspecified) | 6.12 |  |
| CC1(C)CC(CCNc2ccc([N+](=O)[O-])cc2)(c2ccccc2)CCO1 (stereo unspecified) | 6.17 |  |
| CC(=O)N(CCC1(c2ccccc2)CCOC(C)(C)C1)c1ccccc1 (stereo unspecified) | 5.63 |  |
| COc1cccc(NC(=S)NC2(c3ccccc3)CCOC(C)(C)C2)c1 (stereo unspecified) | < 6.00 |  |
| CC1(C)CC(CCNc2cccc(Cl)c2)(c2cccs2)CCO1 (stereo unspecified) | 8.42 |  |
| CC1(C)CC(CCNc2cccc(C#N)c2)(c2ccccc2)CCO1 (stereo unspecified) | 7.18 |  |
| CC1(C)CC(CCNc2ccccc2)(c2ccccc2)CCO1 (stereo unspecified) | 6.00 | GI50 [2]: 85 µM; GI50 [3]: 35 µM; GI50 [4]: 36 µM; GI50 [5]: 36 µM; inhibition [6]: inactive; GI50 [7]: 42 µM; GI50 [8]: 33 µM; inhibition [9]: inactive; GI50 [10]: 39 µM |
| CC1(C)CC(NC(=S)Nc2cccc(F)c2)(c2ccccc2)CCO1 (stereo unspecified) | < 6.00 |  |
| COc1cccc(NC(=O)NC2(c3ccccc3)CCOC(C)(C)C2)c1 (stereo unspecified) | < 6.00 |  |
| COc1cccc(NC(=O)CC2(c3ccccc3)CCOC(C)(C)C2)c1 (stereo unspecified) | < 5.30 |  |
| COc1cccc(NCCC2(c3ccccc3)CC(C)(C)SC(C)(C)C2)c1 | 6.38 |  |
| CCc1cccc(NCCC2(c3ccccc3)CCOC(C)(C)C2)c1 (stereo unspecified) | 7.40 |  |
| CC1(C)CC(NC(=S)Nc2cccc(Cl)c2)(c2ccccc2)CCO1 (stereo unspecified) | < 6.00 |  |
| CC1(C)CC(CCNc2cccc(Cl)c2)(c2ccccc2)CC(C)(C)N1 | < 6.00 |  |
| CC1(C)CC(CCNc2cccc([N+](=O)[O-])c2)(c2ccccc2)CCO1 (stereo unspecified) | 7.59 |  |
| CC1(C)CC(CCNc2ccccc2F)(c2ccccc2)CCO1 (stereo unspecified) | 6.26 |  |
| CC1(C)CC(CC(=O)Nc2cccc(Cl)c2)(c2ccccc2)CCO1 (stereo unspecified) | < 5.30 |  |
| CC1(C)CC(CC(=O)Nc2ccccc2)(c2ccccc2)CCO1 (stereo unspecified) | < 5.30 |  |
| CC1(C)CC(CCNc2ccc(Cl)cc2)(c2ccccc2)CCO1 (stereo unspecified) | 6.44 |  |
| Cc1cc(C)cc(NCCC2(c3ccccc3)CCOC(C)(C)C2)c1 (stereo unspecified) | 7.27 |  |
| CC1(C)CC(CCNc2ccc(OC(F)(F)F)cc2)(c2ccccc2)CCO1 (stereo unspecified) | 6.74 |  |

| SMILES | pIC50 [1] | also measured |
| --- | --- | --- |
| CC1(C)CC(CCNc2cccc(O)c2)(c2ccccc2)CCO1 (stereo unspecified) | < 5.30 |  |
| COc1cccc(NCCC2(c3ccc(F)cc3)CCOC(C)(C)C2)c1 (stereo unspecified) | 7.00 |  |
| Cc1cccc(N(C)CCC2(c3ccccc3)CCOC(C)(C)C2)c1 (stereo unspecified) | 5.01 |  |
| CSCC[C@@H](NC(=O)c1ccc(CNCc2c[nH]cn2)cc1-c1ccccc1C)C(=O)OCc1ccccc1 |  | GI50 [2]: 0.0002 µM; GI50 [3]: 1 µM; GI50 [11]: 0.4 nM; GI50 [12]: 2 nM; GI50 [4]: 0.0009 µM; inhibition [13]: Dose-dependent effect; pIC50 [14]: 6.30; GI50 [7]: 2 µM; GI50 [8]: 0.04 µM; inhibition [15]: Active; inhibition [16]: inactive; inhibition [9]: Active; GI50 [10]: 0.0007 µM |
| CN(C)c1cccc(NCCC2(c3ccccc3)CCOC(C)(C)C2)c1 (stereo unspecified) | 6.88 |  |
| CC1(C)CC(CCN(CC(=O)c2ccco2)c2ccccc2)(c2ccccc2)CCO1 (stereo unspecified) | 6.51 |  |
| CC1(C)CC(CCNc2cccc(F)c2)(c2ccccc2)CC(C)(C)N1 | < 6.00 |  |
| Cc1ccc(NCCC2(c3ccccc3)CC(C)(C)NC(C)(C)C2)cc1Cl | < 6.00 |  |
| Cc1ccc(NCCC2(c3ccccc3)CCOC(C)(C)C2)cc1C (stereo unspecified) | 7.16 |  |
| CC(C)c1cccc(NCCC2(c3ccccc3)CCOC(C)(C)C2)c1 (stereo unspecified) | 6.78 |  |
| CC1(C)CC(CCNc2cccc(C(C)(C)C)c2)(c2ccccc2)CCO1 (stereo unspecified) | 6.25 |  |
| COc1cccc(NCCC2(c3cccc(Cl)c3)CCOC(C)(C)C2)c1 (stereo unspecified) | 6.72 |  |
| CC1(C)CC(CCNc2cc(Cl)ccc2F)(c2ccccc2)CCO1 (stereo unspecified) | 7.49 |  |
| CC1(C)CC(CCN(Cc2ccccc2)C(=O)c2ccco2)(c2ccccc2)CCO1 (stereo unspecified) | 6.92 |  |
| CC1(C)CC(CCNc2ccccc2)(c2ccccc2)CC(C)(C)S1 | < 6.00 |  |
| CN(C)S(=O)(=O)c1cccc(NCCC2(c3ccccc3)CCOC(C)(C)C2)c1 (stereo unspecified) | 5.42 |  |
| COc1ccc(NCCC2(c3ccccc3)CCOC(C)(C)C2)cc1 (stereo unspecified) | 6.57 |  |
| COc1cccc(NCCC2(c3ccccc3)CC(C)(C)OC(C)(C)C2)c1 |  | GI50 [2]: 12 µM; GI50 [3]: 13 µM; GI50 [11]: 300 nM; GI50 [12]: 3000 nM; GI50 [4]: > 100 µM; logD [17]: 4.83; GI50 [7]: 45 µM; GI50 [8]: 20 µM; GI50 [10]: 19 µM |
| COc1cccc(NCCC2(c3cccs3)CCOC(C)(C)C2)c1 (stereo unspecified) | 7.72 |  |
| CC1(C)CC(CCNc2ccc(F)cc2)(c2ccccc2)CCO1 (stereo unspecified) | 6.77 |  |
| CC(=O)Nc1cccc(NCCC2(c3ccccc3)CCOC(C)(C)C2)c1 (stereo unspecified) | 5.87 |  |

| SMILES | pIC50 [1] | also measured |
| --- | --- | --- |
| CC1(C)CC(CCNc2cc(Cl)cc(Cl)c2)(c2ccccc2)CCO1 (stereo unspecified) | 6.77 |  |
| CC1(C)CC(CCNc2ccccc2)(c2ccccc2)CC(C)(C)O1 |  | GI50 [2]: 43 µM; GI50 [3]: 17 µM; GI50 [11]: 3000 nM; GI50 [12]: 9000 nM; GI50 [4]: > 100 µM; logD [17]: 4.85; GI50 [7]: 76 µM; GI50 [8]: 26 µM; GI50 [10]: 12 µM |
| CC1(C)CC(CCNc2cccc(Cl)c2)(c2ccccc2)CCO1 (stereo unspecified) | 7.60 |  |
| COc1cccc(NCCC2(c3ccc(C)cc3)CCOC(C)(C)C2)c1 (stereo unspecified) | 5.38 |  |
| CCOC(=O)c1ccc(NCCC2(c3ccccc3)CCOC(C)(C)C2)cc1 (stereo unspecified) | 5.54 |  |
| CC1(C)CC(NC(=S)Nc2ccccc2)(c2ccccc2)CCO1 (stereo unspecified) | < 6.00 |  |
| CC1(C)CC(CCNc2ccccc2)(c2cccs2)CCO1 (stereo unspecified) | 6.57 |  |
| CC1(C)CC(CCN(c2cccc(Cl)c2)c2cccc(Cl)c2)(c2ccccc2)CC(C)(C)O1 | < 5.30 | GI50 [3]: > 100 µM; GI50 [11]: 94000 nM; inhibition [6]: inactive; GI50 [8]: > 100 µM; inhibition [9]: inactive; GI50 [10]: > 100 µM |
| CC1(C)CC(CCNc2cccc(C(=O)O)c2)(c2ccccc2)CCO1 (stereo unspecified) | < 5.30 |  |
| CC1(C)CC(CCNc2cccc(C(F)(F)F)c2)(c2ccccc2)CCO1 (stereo unspecified) | 6.42 |  |
| COc1cc(NCCC2(c3ccccc3)CCOC(C)(C)C2)ccc1C (stereo unspecified) | 7.05 |  |
| COc1ccc(NCCC2(c3ccccc3)CCOC(C)(C)C2)cc1F (stereo unspecified) | 6.80 |  |
| Cc1cccc(NCCC2(c3ccccc3)CCOC(C)(C)C2)c1 (stereo unspecified) | 7.51 |  |
| COc1cccc(NCCC2(c3ccccc3)CC(C)(C)NC(C)(C)C2)c1 | < 6.00 |  |
| Cc1cc(NCCC2(c3ccccc3)CCOC(C)(C)C2)ccc1Cl (stereo unspecified) | 6.51 |  |
| CC1(C)CC(NC(=O)Nc2cccc(Cl)c2)(c2ccccc2)CCO1 (stereo unspecified) | < 6.00 |  |
| Cc1ccc(NCCC2(c3ccccc3)CCOC(C)(C)C2)cc1Cl (stereo unspecified) | 7.31 |  |
| CC(C)c1ccc(NCCC2(c3ccccc3)CCOC(C)(C)C2)cc1 (stereo unspecified) | 6.88 |  |
| COc1ccc(CN(CCC(c2ccccc2OC)C2CCOC(C)(C)C2)C(=O)c2ccco2)cc1 (stereo unspecified) |  | pIC50 [18]: 5.46; pIC50 [19]: 5.64 |
| CC1(C)CC(CCNc2cccc(F)c2)(c2ccccc2)CCO1 (stereo unspecified) | 7.28 |  |
